A selection: hits, their analogues and other compounds. The true share with any hit is near 6.7%.
CSC inhib = blocks cancer stem cells; cancer stem cell-like cells viability, luminescence; 300,000 compounds, 1.1% hits; inhibition, % at 7.5 µM; in the data active = inhibition above about 75%; tested in HMLE shEcad cells
T cruzi inh = T. cruzi replication inhibition | T. cruzi beta-gal in NIH3T3, luminescence, 90 h | inhibition, % (no concentration beside the values) | 300,000 compounds, 1.4% hits;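 active = mean inhibition across valid replicates above about 55%, limit read from the data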;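 note: signal also drops with host cell toxicity which is not excluded here; higher percent means less beta-gal luminescence so fewer parasites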
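System: Mouse NIH/3T3 fibroblasts infected with β-gal-expressing T. cruzi Tulahuen C4 | Quantity: NIH/3T3 cells, 5,000 per well | Reagent: 5000 reporter trypomastigotes per well | Dosing: Compound pinned at 50 nL/well, DMSO | Schedule: 3 h host attachment, then at least 90 h co-culture | Detection: GalScreen luminescence, 60 min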
GRIN3A LBD mod = modulates the human NR3A ligand-binding domain; NR3A LBD differential scanning fluorimetry, Tm shift; 0% = protein alone, 100% = glycine-bound protein; Tm shift relative to glycine control, % at 25 µM; 340,000 compounds, 2.5% hits; AID 1259313;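 active = melting temperature shift of at least 10% of the positive control shift, at one fixed dose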
CHOP inh = CHOP inhibition in unfolded protein response; inhibition, % at 10 µM; AID 2732; CHO-K1 CHOP-promoter luciferase, tunicamycin-induced, 15-18 h; 220,000 compounds, 3.8% hits;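 active = compounds that reduced the stress-induced luciferase reporter signal by more than about 70% of percent inhibition, limit read from the data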
Beta apoptosis = blocks beta cell apoptosis. INS-1E cytokine-induced death, ATP luminescence, 48 h; percent of positive-control rescue, neutral wells zero. protection from apoptosis, % (no concentration beside the values). 300,000 compounds, 0.8% hits. AID 435005;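 active = Every replicate reaches about 75%, or at least half do and their mean reaches it too, limit read from the data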;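 note: higher means more ATP so stronger rescue from cytokine killing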
PREPL inhibitor = inhibits the human prolyl oligopeptidase-like enzyme. AID 2751. 320,000 compounds, 0.68% hits. Q4J6C6. recombinant PREPL, fluorescence polarization activity-based probe. inhibition, % at 5.96 µM; in the data active = inhibition above about 43%
Target sequence (Q4J6C6 whole entry, looked up): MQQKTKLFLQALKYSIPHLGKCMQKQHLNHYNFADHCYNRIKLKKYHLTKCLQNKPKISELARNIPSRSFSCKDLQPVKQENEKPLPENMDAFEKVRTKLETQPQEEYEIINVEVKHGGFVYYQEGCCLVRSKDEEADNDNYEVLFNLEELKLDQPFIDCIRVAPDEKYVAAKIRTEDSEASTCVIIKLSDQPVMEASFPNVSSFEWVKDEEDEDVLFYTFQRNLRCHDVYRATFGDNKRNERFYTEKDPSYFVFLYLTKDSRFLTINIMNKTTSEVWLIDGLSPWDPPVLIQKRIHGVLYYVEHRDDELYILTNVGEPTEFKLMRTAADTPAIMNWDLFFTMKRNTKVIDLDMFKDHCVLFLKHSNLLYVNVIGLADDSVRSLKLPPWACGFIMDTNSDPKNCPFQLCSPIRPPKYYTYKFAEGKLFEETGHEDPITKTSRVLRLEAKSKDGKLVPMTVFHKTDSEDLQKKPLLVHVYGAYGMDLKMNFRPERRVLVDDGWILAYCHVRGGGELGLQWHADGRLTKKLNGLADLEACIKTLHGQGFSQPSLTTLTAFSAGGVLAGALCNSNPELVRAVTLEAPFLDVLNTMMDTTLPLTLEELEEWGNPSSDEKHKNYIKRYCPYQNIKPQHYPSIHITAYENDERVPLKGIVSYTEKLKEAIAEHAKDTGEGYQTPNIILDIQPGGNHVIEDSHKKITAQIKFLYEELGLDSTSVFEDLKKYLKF
Of the large screens only hits and unclear results are named; the others gave an inactive call.

Cc1snc(S(=O)(=O)/C(C#N)=N/Nc2cccc(C(F)(F)F)c2)c1C#N	CSC inhib 88.1, GRIN3A LBD mod 24.4
O=C(Nc1ccc2c(c1)OCO2)c1cc(-c2ccc(O)cc2)on1	CSC inhib 101, T cruzi inh 55, GRIN3A LBD mod 18 (no result: CHOP inh, Beta apoptosis)
O=C(NNC(=O)c1ccccc1OCc1ccc(F)cc1)c1ccccc1O	GRIN3A LBD mod 23, Beta apoptosis 87 (no result: CHOP inh, PREPL inhibitor)
COc1ccc(/C=C/C(=O)NC(=S)NCCc2ccc(OC)c(OC)c2)cc1	CHOP inh 88.2
Cc1cc(C(=O)N/N=C/c2ccc([N+](=O)[O-])s2)c2ccccc2n1	T cruzi inh 61 (no result: CSC inhib, CHOP inh)
Cc1ccc(CN2CCSc3ccc(C(=O)NC4CCCC4)cc32)cc1	none (no result: CHOP inh)
CCOc1ccc(C(=O)Nc2ccc(Cc3ccncc3)cc2)cc1Br	T cruzi inh 74 (no result: Beta apoptosis)
COc1cc(Cl)c(NC2=CC(=O)C(=O)c3ccccc32)c(OC)c1	CSC inhib 110, Beta apoptosis 105 (no result: T cruzi inh, CHOP inh)
N#Cc1ccc(C23OCCN2CCn2nc4ccccc4c23)cc1 (centres undefined)	none (no result: CSC inhib, T cruzi inh, CHOP inh)
COc1ccc(/C=C/c2nc(-c3ccccc3O)n[nH]2)cc1OC	GRIN3A LBD mod 26.7
CCOc1ccccc1CNc1ncnc2ccc(-c3c(C)noc3C)cc12	CSC inhib 112 (no result: T cruzi inh, CHOP inh)
COc1ccc(CC(=O)NNC(=S)Nc2ccccc2)cc1Br	none
Cn1cc(CN2CCCC(CO)(Cc3ccccc3)C2)c2ccccc21 (centres undefined)	T cruzi inh 66.7
CCCCNC(=S)N(C)/N=C/c1ccc2c(c1)OCO2	CSC inhib 83.1
Cc1nn(Cc2ccc(Cl)cc2)c(=O)n1N(C)c1ncc(C(F)(F)F)cc1Cl	CHOP inh 81
COc1ccccc1/C=C/C(=O)Nc1ccc(S(=O)(=O)Nc2cc(C)on2)cc1	none (no result: CHOP inh)
COc1cc(NC(=O)c2cccs2)c(OC)cc1NC(=O)Nc1ccc(F)cc1	GRIN3A LBD mod 25 (no result: CHOP inh, PREPL inhibitor)
COc1cc(C)c(Cl)cc1S(=O)(=O)NCc1ccco1	none
N#CCCN(Cc1ccccc1)C(=O)c1nccnc1C(=O)O	none (no result: CSC inhib, CHOP inh, Beta apoptosis)
O=C(Nc1ccc(Cl)cc1)/C(=C/c1cccc(O)c1)c1nc2ccccc2s1	GRIN3A LBD mod 26, CHOP inh 107, Beta apoptosis 105
COC(=O)c1cc2ccsc2n1CC(=O)Nc1ccc(N(C)C)cc1	T cruzi inh 54.9
Cc1cc(Cl)ccc1OCCCC(=O)OCC(=O)Nc1cccc(S(N)(=O)=O)c1	GRIN3A LBD mod 10.1 (no result: CSC inhib, T cruzi inh, CHOP inh)
CC1(c2nnc(-c3cccc(Cl)c3)o2)CC(c2cccc(Cl)c2)=NO1 (centres undefined)	none (no result: CHOP inh)
CC(C)Cc1cc(C(=O)N2N=C(C(F)F)CC2(O)C(F)F)c2ccccc2n1 (centres undefined)	none
CC(C)(C)C(=O)Nc1sc2c(c1-c1nc3ccccc3[nH]1)CCCC2	CHOP inh 83
CCCCN1C(C(=O)Nc2ncccn2)=C(O)c2ccccc2S1(=O)=O	none (no result: CHOP inh)
CCc1ccc(-c2nc(CSCC(=O)N3CCN(c4ncccn4)CC3)c(C)o2)cc1	CHOP inh 90
Cc1nc(NC(=O)c2cc3ccccc3o2)sc1C	none (no result: CHOP inh)
COc1ccc(Nc2nc(-c3ccccc3)nc3ccccc23)c(OC)c1	T cruzi inh 65
Cc1ccc(NC(=S)NNC(=O)c2cccc([N+](=O)[O-])c2)cc1Cl	GRIN3A LBD mod 11.9
COc1ccc(N=Nc2cc(C)c(O)c(CN3CCCCC3)c2)cc1	none
CCS(=O)(=O)c1ccc2oc(Nc3ccc(OC)cc3)nc2c1	none
Cc1c(C(=O)N2CCCC2)c(S(=O)(=O)Nc2cccc(Br)c2)c(C)n1C	none (no result: CHOP inh)
CC1CN(C2CCCCC2)C(=O)NC1=O (centres undefined)	none (no result: CSC inhib, T cruzi inh, CHOP inh, Beta apoptosis, PREPL inhibitor)
CCCCCCCCCCS(=O)(=O)N/N=C/c1ccc([N+](=O)[O-])cc1	CSC inhib 86.0, GRIN3A LBD mod 30.6
Cc1ccc(-c2ccc(S(=O)(=O)NCc3ccco3)cc2)cc1	CHOP inh 75.0
COc1ccc(/C=C/C(=O)Nc2nnc(C(C)C)s2)cc1OC	none
CC1CCN(c2nnc(N3CCC(C)CC3)c3ccccc23)CC1	none
Cc1ccc2[nH]c3c(N4CCN(Cc5ccc6c(c5)OCO6)CC4)ncnc3c2c1	none (no result: CSC inhib, T cruzi inh, GRIN3A LBD mod, Beta apoptosis, PREPL inhibitor)
O=C(CSc1nc2c(c(=O)n1-c1ccc(Cl)cc1)SCC2)Nc1nccs1	GRIN3A LBD mod 15 (no result: T cruzi inh)
COC(=O)C1=C(C)NC(C)=C(C(=O)OC)C1C(=O)OC(C)C(=O)c1ccccc1 (centres undefined)	none
CCCCN(CCO)c1ncnc2sc(-c3ccccc3)cc12	none (no result: CHOP inh)
Cc1ccc(-c2csc(NC(CO)c3nc4ccccc4n3CCOCCO)n2)cc1 (centres undefined)	none (no result: CHOP inh)
FC(F)Sc1ccc(NC(=S)NC2CCCCC2)cc1	GRIN3A LBD mod 15.1, CHOP inh 94.9
CCOC(=O)C(=CNc1ccc2c(c1)c1ccccc1n2CC)C(=O)OCC	none
COc1ccc(/C=N/n2cncn2)cc1Cn1nc(C)c([N+](=O)[O-])c1C	none
O=C(Nc1cccc2nsnc12)c1ccc(-c2cccc(Cl)c2)o1	none (no result: T cruzi inh)
COCCCNC(=O)CN(c1ccc(F)cc1)S(=O)(=O)c1ccc2c(c1)OCCO2	none (no result: CHOP inh)
CCOC(=O)c1sc(NC(=O)c2cc3ccccc3o2)nc1C	none
CCC(=O)Nc1ccc(NC(=O)CSc2nnnn2Cc2ccccc2)cc1C	none (no result: CSC inhib, CHOP inh, Beta apoptosis, PREPL inhibitor)
Cc1cccc(NC(=O)CCc2ccc(S(=O)(=O)NC3CCCCC3)cc2)c1	CHOP inh 72.5
COc1ccc(NC(=O)c2ccc(-c3ccc(OC)cc3)s2)cc1	GRIN3A LBD mod 22.3
CCNC(=S)N(Cc1ccc(OC)cc1)C1CC(=O)N(c2ccc(OCC)cc2)C1=O (centres undefined)	GRIN3A LBD mod 18, CHOP inh 73
COc1ccccc1CN1CCN(Cc2nc(-c3cccs3)no2)CC1	T cruzi inh 61.0
COC(=O)C1=C(Nc2ccc(C)cc2)C=C(C)C(C(=O)OC)C1c1cccc(OC)c1 (centres undefined)	T cruzi inh 58.0
O=[N+]([O-])c1cc(S(=O)(=O)C(F)(F)F)ccc1N1CCN(c2ccccc2)CC1	none
Cc1nc2cc(C(=O)O)ccc2n1-c1ccc(F)cc1F	GRIN3A LBD mod 15.5
COc1ccc(-c2csc(NC(=S)NC(=O)/C=C/c3ccco3)n2)cc1OC	CSC inhib 79, GRIN3A LBD mod 13, CHOP inh 95
CC(=O)Nc1cccc(-c2nc3ccc(NC(C)=O)cc3[nH]2)c1	none
COc1ccc(C(CC(=O)Nc2cc([N+](=O)[O-])ccc2OC)c2ccccc2)cc1 (centres undefined)	none
Cc1cc(N2CCN(C)CC2)nc2ccc(NC(=S)NCCC(C)C)cc12	CSC inhib 82.9, T cruzi inh 57.4 (no result: CHOP inh)
O=[N+]([O-])c1ccc(/C=N/Nc2ccnc3cc(Cl)ccc23)o1	GRIN3A LBD mod 17, Beta apoptosis 107 (no result: CHOP inh)
CCN1CCN(CCCOc2ccc(Cl)cc2Br)CC1	T cruzi inh 57.3
CCOc1ccccc1NC(=O)CSc1nnc(CNC(=O)c2c(F)cccc2Cl)o1	none (no result: CHOP inh)
COc1ccc(CC(=O)N/N=C(\C)c2cccnc2)cc1	none (no result: CHOP inh)

Screening data as filed in PubChem BioAssay.
